≈ marks a conversion by molar mass, not a printed value. Calls of active or inactive are those of the source. The rule behind the calls is not given here.
Tests used:
KB [1] = assay: Cytotoxicity against human KB cells; format: functional, cell-based
[2] = Growth inhibition of human telomerase […] RPE1 cells implanted at intraperitoneal compartment of athymic NCr nu/nu mouse at 25 mg/kg, ip administered once daily after 3 to 6 days of fiber implantation measured on day 7 by hollow fiber assay; format: functional, TERT-RPE1; settings: RPE-1, ip, read-out: GI
How it was run: (§1)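 Hollow fibers carrying KB (7.5 × 10⁵ cells/mL), Col-2 (10⁶ cells/mL) or hTERT-RPE1 (2.5 × 10⁶ cells/mL) cells were implanted i.p. and s.c. in female athymic NCr nu/nu mice. Compound was coprecipitated with PVP (MW 360 000) and dissolved in PBS. Doses of 6.25, 12.5 or 25 mg/kg were given i.p. once daily on days 3–6 after implantation. Fiber cell growth inhibition was measured.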

Mus musculus [3] = assay: Toxicity in athymic NCr nu/nu mouse implanted with human telomerase […] RPE1 cells at subcutaneous compartment assessed as body weight loss at 25 mg/kg, ip administered once daily after 3 to 6 days of fiber implantation measured on day 7 by hollow fiber assay; format: organism-based; parameters: dose 25 mg/kg; settings: in vivo, sc
How it was run: (§2)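 Female athymic NCr nu/nu mice carried i.p. and s.c. hollow fibers with KB, Col-2 or hTERT-RPE1 cells. They received the PVP-coprecipitated compound in PBS at 6.25, 12.5 or 25 mg/kg i.p. once daily on days 3–6 after implantation. Toxicity was followed as body weight, recorded daily.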

Col2 [4] = assay: Growth inhibition of human Col2 cells implanted at subcutaneous compartment of athymic NCr nu/nu mouse at 25 mg/kg, ip administered once daily after 3 to 6 days of fiber implantation measured on day 7 by hollow fiber assay; format: functional; settings: Col2, sc, read-out: GI; how it was run: as §1
Mus musculus [5] = assay: Toxicity in athymic NCr nu/nu mouse implanted with human Col2 cells at subcutaneous compartment assessed as body weight loss at 25 mg/kg, ip administered once daily after 3 to 6 days of fiber implantation measured on day 7 by hollow fiber assay; format: organism-based; parameters: dose 25 mg/kg; settings: in vivo, sc; how it was run: as §2
KB [6] = assay: Growth inhibition of human KB cells implanted at intraperitoneal compartment of athymic NCr nu/nu mouse at 25 mg/kg, ip administered once daily after 3 to 6 days of fiber implantation measured on day 7 by hollow fiber assay; format: functional; settings: read-out: GI; how it was run: as §1
KB [7] = assay: Growth inhibition of human KB cells implanted at subcutaneous compartment of athymic NCr nu/nu mouse at 25 mg/kg, ip administered once daily after 3 to 6 days of fiber implantation measured on day 7 by hollow fiber assay; format: functional; settings: sc, read-out: GI; how it was run: as §1
Mus musculus [8] = assay: Toxicity in athymic NCr nu/nu mouse implanted with human telomerase […] RPE1 cells at intraperitoneal compartment assessed as body weight loss at 25 mg/kg, ip administered once daily after 3 to 6 days of fiber implantation measured on day 7 by hollow fiber assay; format: organism-based; parameters: dose 25 mg/kg, route intraperitoneal; settings: in vivo; how it was run: as §2
Mus musculus [9] = assay: Toxicity in athymic NCr nu/nu mouse implanted with human KB cells at subcutaneous compartment assessed as body weight loss at 25 mg/kg, ip administered once daily after 3 to 6 days of fiber implantation measured on day 7 by hollow fiber assay; format: organism-based; parameters: dose 25 mg/kg; settings: in vivo, sc; how it was run: as §2
Mus musculus [10] = assay: Toxicity in athymic NCr nu/nu mouse implanted with human KB cells at intraperitoneal compartment assessed as body weight loss at 25 mg/kg, ip administered once daily after 3 to 6 days of fiber implantation measured on day 7 by hollow fiber assay; format: organism-based; parameters: dose 25 mg/kg, route intraperitoneal; settings: in vivo; how it was run: as §2
Mus musculus [11] = assay: Toxicity in athymic NCr nu/nu mouse implanted with human Col2 cells at intraperitoneal compartment assessed as body weight loss at 25 mg/kg, ip administered once daily after 3 to 6 days of fiber implantation measured on day 7 by hollow fiber assay; format: organism-based; parameters: dose 25 mg/kg, route intraperitoneal; settings: in vivo; how it was run: as §2
LNCaP = assay: Cytotoxicity against human LNCAP cells; format: functional, cell-based
[12] = Growth inhibition of human telomerase […] RPE1 cells implanted at subcutaneous compartment of athymic NCr nu/nu mouse at 25 mg/kg, ip administered once daily after 3 to 6 days of fiber implantation measured on day 7 by hollow fiber assay; format: functional, TERT-RPE1; settings: RPE-1, sc, read-out: GI; how it was run: as §1
Col2 [13] = assay: Growth inhibition of human Col2 cells implanted at intraperitoneal compartment of athymic NCr nu/nu mouse at 25 mg/kg, ip administered once daily after 3 to 6 days of fiber implantation measured on day 7 by hollow fiber assay; format: functional; settings: read-out: GI; how it was run: as §1
Col2 [14] = assay: Cytotoxicity against human Col2 cells; format: functional, cell-based

COc1ccc2c(c1)O[C@@H]1c3ccc(O)cc3OC[C@H]21
EC50 (KB [1]): 2.4 µg/mL (≈ 8.88 µM)

COc1c(O)cc(C/C=C/c2ccccc2)c(OC)c1O [MACHARISTOL]
inhibition in vivo at 25 mg/kg [2]: 31% | Activity (Mus musculus [3]): Non-toxic | inhibition in vivo at 25 mg/kg (Col2 [4]): 35% | Activity (Mus musculus [5]): Non-toxic | inhibition in vivo at 25 mg/kg (KB [6]): 23% | inhibition in vivo at 25 mg/kg (KB [7]): 0% | Activity (Mus musculus [8]): Non-toxic | Activity (Mus musculus [9]): Non-toxic | Activity (Mus musculus [10]): Non-toxic | Activity (Mus musculus [11]): Non-toxic | EC50 (LNCaP): 2.4 µg/mL (≈ 8.38 µM) | inhibition in vivo at 25 mg/kg [12]: 45% | inhibition in vivo at 25 mg/kg (Col2 [13]): 35% | EC50 (KB [1]): 1.7 µg/mL (≈ 5.94 µM) | EC50 (Col2 [14]): 3 µg/mL (≈ 10.5 µM)

Oc1ccc2c(c1)OC[C@@H]1c3cc4c(cc3O[C@H]21)OCO4
Activity (KB [1]): inactive

COc1ccc(-c2coc3cc(O)ccc3c2=O)cc1
Activity (KB [1]): inactive
